Data: PubChem BioAssay
Active and inactive are the calls of the source.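 The calls were made as follows, unless noted: active = compounds giving at least 50% inhibition in the cell-based MKP-3 phosphatase rescue imaging test; inactive = the rest.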

Legend:
[1] = inhibitors of TNFa-induced NFkB p65 translocation, primary screen, imaging, HUVEC, MLSMR starter and 10KST1 sets (AID 438;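 active = inhibition above 20% together with a positive visual image hit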;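 also: compound added about 3h40 before a 20 min TNFalpha stimulation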;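 as to inhibition: signal is the nuclear over cytoplasmic p65 intensity ratio per well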); details: HUVEC TNFa-induced p65 nuclear translocation; cell count: measured here: nuclei count (cytotoxicity indicator), at 2.08 µM; inhibition: at 2 µM, stronger effect = higher value, 0% TNFa-plus-vehicle, 100% no-TNFa wells
[2] = endothelial E-selectin expression blockers – imaging, HUVEC, immunofluorescence, MLSMR starter and 10KST1 sets, primary screen (AID 487;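 active = visually confirmed hit in the image check and inhibition above 20%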;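 as to inhibition: signal is fraction of cell area covered by stained E-selectin grains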;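 as to nuclei count: 100% = median nuclei count of all wells on the same plate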); details: HUVEC TNFalpha-induced E-selectin immunofluorescence imaging, at 2 µM; inhibition: stronger effect = higher value; nuclei count: measured here: cell number, toxicity
[3] = Primary imaging screen for DUSP6 inhibitors that restore phospho-Erk in transfected HeLa cells, chemical complementation (AID 609); details: HeLa MKP-3 transfected, phospho-Erk imaging KS statistic, at 10 µM, cells stimulated with TPA for 15 min;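 as to inhibition: phospho-Erk level distribution per well compared with pooled transfected vehicle control wells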
[4] = molecular target: Dual specificity protein phosphatase 6 (Homo sapiens) (UniProt Q16828); assay: as above; details: HeLa MKP-3 transfected, phospho-Erk imaging KS statistic; at 10 µM; stronger effect = higher value; cells stimulated with TPA for 15 min
[5] = molecular target: Voltage-gated potassium channel subunit beta-2 (Rattus norvegicus) (UniProt P62483); assay: inhibitors of rat Kvbeta2 reductase activity – biochemical, NADPH fluorescence, primary screen (AID 622;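 active = fluorescence slope higher than the sample average by over 3 SD, cut at about -0.22 in these data, passing the limit was not always enough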;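 also: slope of raw intensity against log time taken from 70 to 1610 s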); details: recombinant KvBeta, 4-cyanobenzaldehyde reduction, at 10 µM, stronger effect = higher value
[6] = molecular target: Voltage-gated potassium channel subunit beta-2 (Rattus norvegicus) (UniProt P62483); assay: enhancers of rat Kvbeta2 NADPH turnover – biochemical, NADPH fluorescence, primary screen (AID 623;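 active = NADPH fluorescence slope more negative than the mean of all samples by about 3 SD, 99.7% confidence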;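 also: fluorescence intensity change per second fitted from 20 to 320 s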); details: Recombinant KvBeta, NADPH fluorescence decrease slope, 10 min; at 10 µM; stronger effect = lower value
[7] = molecular target: Muscarinic acetylcholine receptor M4 (Homo sapiens) (UniProt P08173); assay: M4-linked GIRK flux change, two-sided – cell-based, HEK293 M4/GIRK, thallium flux, BTC-AM, M4 allosteric agonist project, primary screen (AID 625;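 active = fluorescence slope after compound addition differing from the mean of all tested samples at 99.7% confidence, mostly higher but some lower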;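 also: thallium influx through GIRK channels coupled to M4 in HEK293 cells with BTC-AM dye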); details: at 10 µM, actives lie on both sides
In short: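 Material – HEK293 cells with M4 receptor and GIRK channels · Buffer or medium – pH 7.3 thallium assay buffer · Doses – one dose, 10 µM final · Timing – cells overnight at 37 °C, BTC-AM loading 1 h, reads 2 min total · Measured by – kinetic fluorescence with BTC-AM dye · Controls – carbachol and DMSO controls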

[8] = inhibitors of larval lipid processing in zebrafish, primary screen, whole organism, PED6 fluorescence, gall bladder and intestine (AID 686;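 active = a full or partial loss of lipid-probe fluorescence in the fish gall bladder, intestine or both, judged by eye; inactive = no fluorescence loss, or compound toxic to the fish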;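 also: larvae 5 to 7 days old with five fish per well; signal comes from phospholipase A2 cleavage of quenched PED6 carried via bile; overnight exposure to compound and PED6 before scoring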); details: Zebrafish larvae PED6 lipid processing, fluorescence scoring; screened at 20 µM (by protocol)
In short: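 system = live zebrafish larvae aged 5-7 days, whole organism | probe or stimulus = ingested quenched lipid PED6 at 100 nM | doses = 20 µM single dose | timing = overnight exposure | detection = fluorescence microscopy with visual scoring of gall bladder and intestine | read-out = visual per-well fluorescence inhibition score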

[9] = loss of swimming-algae plug formation – whole organism, Chlamydomonas reinhardtii, WT vs cilia-less mutant, absorbance, 96-well, primary screen (AID 463189;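 active = inhibition at or above 50% relative to wild type and mutant plate controls; inactive = inhibition below 50%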;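 also: 0% = wild type cc124 cells in DMSO and 100% = ciliumless bld1 mutant cells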); details: Chlamydomonas reinhardtii gravitaxis, OD600 absorbance, 2 days; at 10 µM; stronger effect = higher value
[10] = measured here: cell density z-score
[11] = measured here: nuclear c-Myc green intensity z-score
[12] = measured here: nuclear pErk red intensity z-score, stronger effect = higher value

Sequence of Voltage-gated potassium channel subunit beta-2 (Rattus norvegicus) (P62483 whole entry, looked up): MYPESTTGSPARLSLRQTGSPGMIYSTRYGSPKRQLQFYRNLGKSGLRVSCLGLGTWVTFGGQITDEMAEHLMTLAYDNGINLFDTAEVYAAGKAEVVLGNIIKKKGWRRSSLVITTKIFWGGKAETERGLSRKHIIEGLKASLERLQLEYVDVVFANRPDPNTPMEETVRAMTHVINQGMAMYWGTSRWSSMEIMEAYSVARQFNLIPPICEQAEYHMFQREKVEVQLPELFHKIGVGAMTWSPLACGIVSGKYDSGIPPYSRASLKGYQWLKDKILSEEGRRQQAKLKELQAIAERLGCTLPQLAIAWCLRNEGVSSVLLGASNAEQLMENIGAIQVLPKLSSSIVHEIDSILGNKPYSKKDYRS
Sequence of Muscarinic acetylcholine receptor M4 (Homo sapiens) (P08173 whole entry, looked up): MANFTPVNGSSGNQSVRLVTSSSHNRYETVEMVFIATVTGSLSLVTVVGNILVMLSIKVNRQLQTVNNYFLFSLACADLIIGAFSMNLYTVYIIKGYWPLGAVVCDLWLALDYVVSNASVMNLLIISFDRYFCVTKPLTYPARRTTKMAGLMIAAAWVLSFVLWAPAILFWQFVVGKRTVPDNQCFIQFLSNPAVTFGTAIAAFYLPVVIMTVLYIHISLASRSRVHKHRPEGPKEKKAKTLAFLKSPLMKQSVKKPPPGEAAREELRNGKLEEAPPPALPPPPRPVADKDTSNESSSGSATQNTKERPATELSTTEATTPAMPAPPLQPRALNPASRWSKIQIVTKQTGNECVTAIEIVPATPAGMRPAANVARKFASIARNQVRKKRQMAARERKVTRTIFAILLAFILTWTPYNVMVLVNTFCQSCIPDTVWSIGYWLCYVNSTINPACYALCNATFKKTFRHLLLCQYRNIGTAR
Sequence of Dual specificity protein phosphatase 6 (Homo sapiens) (Q16828 whole entry, looked up): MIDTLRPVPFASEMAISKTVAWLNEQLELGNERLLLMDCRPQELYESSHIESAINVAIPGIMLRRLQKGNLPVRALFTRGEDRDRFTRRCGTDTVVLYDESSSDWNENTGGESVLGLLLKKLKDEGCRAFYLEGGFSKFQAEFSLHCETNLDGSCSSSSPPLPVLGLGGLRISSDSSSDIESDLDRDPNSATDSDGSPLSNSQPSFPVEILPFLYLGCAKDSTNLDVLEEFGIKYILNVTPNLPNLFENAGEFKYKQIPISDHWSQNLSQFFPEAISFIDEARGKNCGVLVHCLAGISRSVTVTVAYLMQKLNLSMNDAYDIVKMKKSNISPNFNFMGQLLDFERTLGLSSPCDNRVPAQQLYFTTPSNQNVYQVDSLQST

SMILES	cell count [1]	inhibition [1]	inhibition [2]	nuclei count [2] [%]	z-score [3, 10]	z-score [3, 11]	z-score [3, 12]	inhibition [4]	fluorescence slope [5]	NADPH fluorescence slope [6]	fluorescence slope [7]	outcome [8]	inhibition [9]
CCCOC(=O)CSC1=C(C#N)C(c2ccc3c(c2)OCO3)CC(=O)N1 (stereo not given)	674	-6.1% (inactive)	-91.1% (inactive)	161	0.796	-0.679	-1.26	-7.86% (inactive)	-0.487 (inactive)	-6.2e-05 (inactive)	0.00536 (inactive)	inactive	6.85% (inactive)
O=C(OCCN1CCOCC1)c1ccc2c(c1)OCCO2	644	-12.8% (inactive)	1.7% (inactive)	180	0.036	0.0112	0.434	-9.53% (inactive)	-0.473 (inactive)	-6.5e-05 (inactive)	0.00543 (inactive)	inactive	-3.31% (inactive)
CCOC(=O)C1=C(N)n2c(s/c(=C\c3ccco3)c2=O)=C(C(=O)OC(C)C)C1c1ccco1 (stereo not given)	383	-7.4% (inactive)	-126% (inactive)	166	0.588	-1.67	1.18	-4.59% (inactive)	-0.46 (inactive)	-7.4e-05 (inactive)	0.00444 (inactive)	inactive	27.2% (inactive)
COC(=O)/C=c1/s/c(=C(/C#N)C(=O)N2CCCCC2)n(-c2ccccc2)c1=O	585	-0.7% (inactive)	-20.5% (inactive)	90.8	-0.699	0.059	0.258	-5.81% (inactive)	-0.546 (inactive)	-1.7e-05 (inactive)	0.00519 (inactive)	inactive	15.4% (inactive)
N#C/C(=C\c1c(N2CCC(C(N)=O)CC2)nc2ccccn2c1=O)S(=O)(=O)c1ccccc1	444	-3.7% (inactive)	-112% (inactive)	144	1.56	-0.902	-1.07	12.7% (inactive)	-0.423 (inactive)	-2.9e-05 (inactive)	0.00437 (inactive)	inactive	4.15% (inactive)
CCOC(=O)C1=Nc2ccccc2C1=[N+]=[N-]	714	-2.2% (inactive)	6.6% (inactive)	179	-0.487	0.636	1.84	-5.95% (inactive)	-0.477 (inactive)	-4.9e-05 (inactive)	0.00733 (inactive)	inactive	152% (active)
Cn1c(=O)c2c(nc(Br)n2Cc2ccc3ccccc3c2)n(C)c1=O	623	-9.2% (inactive)	-12.5% (inactive)	163	-0.362	-0.997	0.811	-8.95% (inactive)	-0.5 (inactive)	-5.2e-05 (inactive)	0.00605 (inactive)	inactive	5.52% (inactive)
CCOc1ccc(-c2nc(C#N)c(N3CCN(CC)CC3)o2)cc1	416	0.1% (inactive)	-29.1% (inactive)	129	0.554	0.103	0.968	-2.69% (inactive)	-0.498 (inactive)	-0.00012 (inactive)	0.00446 (inactive)	inactive	5.29% (inactive)
CCCn1c(SCC#N)nc2c(c1=O)C1(CCCC1)Cc1ccccc1-2	547	-1.4% (inactive)	-10.8% (inactive)	185	-0.545	0.717	-0.241	3.97% (inactive)	-0.402 (inactive)	-3.9e-05 (inactive)	0.00798 (inactive)	inactive	-14.9% (inactive)
C=CCNc1nc(N2CCOCC2)c(C#N)c2c1CN(C)CC2	600	-5.7% (inactive)	-83.6% (inactive)	138	0.63	-0.71	0.0349	9.07% (inactive)	-0.417 (inactive)	-9.1e-05 (inactive)	0.00406 (inactive)	inactive	1.91% (inactive)
